Results gathered from unrelated publications.
Target: Tyrosine-protein kinase Fer (FER, Homo sapiens, UniProt P16591)

SMILES	assay	setting	quantity	value
C#Cc1n[nH]c2c(-c3cn([C@@H](C)c4ccccc4)c(=O)[nH]c3=O)cc(F)cc12	enzyme activity, inhibitor	0.1 µM	inhibition	1.5%
COc1cc(Nc2ncc(F)c(Nc3ccc4c(n3)NC(=O)C(C)(C)O4)n2)cc(OC)c1OC	binding, competition with immobilised ligand	10 µM	inhibition	78%
Nc1ncc(-c2nc(N3CCOCC3)nc(N3CCOCC3)n2)c(C(F)F)n1	binding, competition with immobilised ligand	10 µM	remaining binding	67%
COc1ncccc1-c1cnn2ccc(N3CCN(C(=O)OC(C)C)CC3)nc12	binding, competition with immobilised ligand	1 µM	remaining binding	100%
Cn1cncc1[C@@](O)(COc1ccc(C#N)cc1-c1ccc(OC(F)(F)F)cc1)c1ccc(C#N)cc1	cell-free assay, competition with immobilised ligand	1 µM	remaining binding	100%
Cc1nn(C)cc1-c1nc2c(N3CCN(Cc4ccc(Cl)cc4)CC3)c(Cl)cnc2[nH]1	binding, competition with immobilised ligand	1 µM	remaining binding	100%
Cn1cc(-c2cccc(N3CCc4c(sc5c4CC(C)(C)C5)C3=O)c2CO)cc(Nc2ccncn2)c1=O	enzyme activity, inhibitor	1 µM	inhibition	9%
CCn1cnc2c(Nc3cccc(Cl)c3)nc(N[C@H]3CCCC[C@H]3N)nc21	enzyme activity, inhibitor	0.5 µM	remaining activity	86.8%
Cn1cc(-c2cc(F)cc(N3CCn4c(cc5c4CCCC5)C3=O)c2CO)cc(Nc2ccc(N3CCN(C4COC4)CC3)cn2)c1=O	enzyme activity, inhibitor	0.1 µM	inhibition	10%
C#Cc1n[nH]c2c(-c3cn([C@@H](C)c4ccccn4)c(=O)[nH]c3=O)cc(F)cc12	enzyme activity, inhibitor	0.1 µM	inhibition	3.7%
CC(C)(C)c1cc(C=C(C#N)C#N)cc(Br)c1O	enzyme activity, inhibitor	0.5 µM	remaining activity	100%
